The source made the active and inactive calls. The calls are words filed in the database; no cut-off is given here.
Assays:
Homo sapiens [1] = species: Homo sapiens; assay: Stabilization of fluorescently-labeled human ER_pT594 peptide/human 14-3-3 zeta expressed in Escherichia coli BL21 (DE3)STAR competent cells protein-protein interaction assessed as increase in FP signal of 14-3-3/phosphopeptide complex at […] incubated for 1 hr by Fluorescence polarization assay
Homo sapiens [2] = species: Homo sapiens; assay: Stabilization of fluorescently-labeled human ER_pT594 peptide/human 14-3-3 zeta expressed in Escherichia coli BL21 (DE3)STAR competent cells protein-protein interaction assessed as increase in FP signal of 14-3-3/phosphopeptide complex incubated for 1 hr by Fluorescence polarization assay
Summary of the method: (§1)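 14-3-3ζ/phosphopeptide fluorescence polarization assay run as a concentration-response. EC1.2 is the compound concentration (μM) giving a 20% rise in FP signal of the 14-3-3/phosphopeptide complex, read from the curve. Triplicate, three independent experiments, errors as standard deviation.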

Homo sapiens [3] = species: Homo sapiens; assay: (§2) Stabilization of fluorescently-labeled human GR_pT524 peptide/human 14-3-3 zeta expressed in Escherichia coli BL21 (DE3)STAR competent cells protein-protein interaction assessed as fold increase in FP signal of 14-3-3/phosphopeptide complex at […] incubated for 1 hr by Fluorescence polarization assay relative to DMSO
Homo sapiens [4] = species: Homo sapiens; assay: as §2, with “ER_pT594” for “GR_pT524”
Homo sapiens [5] = species: Homo sapiens; assay: Stabilization of fluorescently-labeled human GR_pT524 peptide/human 14-3-3 zeta expressed in Escherichia coli BL21 (DE3)STAR competent cells protein-protein interaction assessed as increase in FP signal of 14-3-3/phosphopeptide complex incubated for 1 hr by Fluorescence polarization assay; summary of the method: as §1
[6] = target: T1, Glucocorticoid receptor (Homo sapiens) (UniProt P04150); assay: Displacement of [3H]dexamethasone from human glucocorticoid receptor by scintillation based radioligand binding assay
T1 sequence (whole entry): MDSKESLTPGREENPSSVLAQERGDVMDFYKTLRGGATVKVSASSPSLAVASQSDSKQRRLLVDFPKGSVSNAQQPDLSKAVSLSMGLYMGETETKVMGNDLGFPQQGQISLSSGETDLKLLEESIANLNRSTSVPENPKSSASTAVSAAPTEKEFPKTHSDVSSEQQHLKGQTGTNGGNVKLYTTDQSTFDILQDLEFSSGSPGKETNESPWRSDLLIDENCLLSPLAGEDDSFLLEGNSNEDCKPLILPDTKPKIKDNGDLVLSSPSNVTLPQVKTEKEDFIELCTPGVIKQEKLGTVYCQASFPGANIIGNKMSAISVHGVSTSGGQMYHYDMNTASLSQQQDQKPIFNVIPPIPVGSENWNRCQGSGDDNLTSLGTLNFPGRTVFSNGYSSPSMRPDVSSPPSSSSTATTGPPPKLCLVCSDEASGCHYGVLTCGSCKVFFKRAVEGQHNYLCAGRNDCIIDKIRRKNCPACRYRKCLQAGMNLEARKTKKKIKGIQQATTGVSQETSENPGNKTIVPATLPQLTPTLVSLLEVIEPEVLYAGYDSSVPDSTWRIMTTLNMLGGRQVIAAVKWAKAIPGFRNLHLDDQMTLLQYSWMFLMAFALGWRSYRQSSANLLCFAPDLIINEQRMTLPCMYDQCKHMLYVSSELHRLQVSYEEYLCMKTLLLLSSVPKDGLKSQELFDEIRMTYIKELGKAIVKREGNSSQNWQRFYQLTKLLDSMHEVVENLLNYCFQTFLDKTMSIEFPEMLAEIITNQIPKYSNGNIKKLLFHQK

Homo sapiens [7] = species: Homo sapiens; assay: Stabilization of fluorescently-labeled human GR_pT524 peptide/human 14-3-3 zeta expressed in Escherichia coli BL21 (DE3)STAR competent cells protein-protein interaction assessed as increase in FP signal of 14-3-3/phosphopeptide complex at […] incubated for 1 hr by Fluorescence polarization assay
[8] = Apparent permeability across apical to basolateral side in human Caco-2 cells at 10 uM incubated for 2 hrs; assay type: ADME, cell-based; settings: caco-2, 2 h
Homo sapiens [9] = species: Homo sapiens; assay: Stabilization of human GR_pT524 peptide/6His-tagged human 14-3-3 zeta protein-protein interaction at 1 mM by surface plasmon resonance analysis
Homo sapiens [10] = species: Homo sapiens; assay: Selectivity index, ratio of EC20 for stabilization of fluorescently-labeled human GR_pT524 peptide/human 14-3-3 zeta expressed in Escherichia coli BL21 (DE3)STAR competent cells protein-protein interaction to EC20 for stabilization of fluorescently-labeled human ER_pT594 peptide/human 14-3-3 zeta expressed in Escherichia coli BL21 (DE3)STAR competent cells protein-protein interaction

Compound | Activity (Homo sapiens [1]) | EC20 (Homo sapiens [2]) [µM] | fold change (FC) (Homo sapiens [3]) | fold change (FC) (Homo sapiens [4]) | EC20 (Homo sapiens [5]) [µM] | further results
O=C(O)c1cc(N2C(=O)C(O)=C(c3ccccc3)C2c2ccc([N+](=O)[O-])cc2)ccc1O (single isomer, unassigned; (+)) | inactive |  |  |  |  | 
O=C(O)c1cc(N2C(=O)C(O)=C(Cc3ccccc3)C2c2ccc([N+](=O)[O-])cc2)ccc1O (stereo not drawn) |  | 175 | 1.3 | 1.2 | 82 | 
O=C(C1=C(O)C(=O)N(c2ccc(O)c(C(=O)O)c2)[C@@H]1c1ccc([N+](=O)[O-])cc1)c1ccc(Cl)cc1 |  |  |  |  | 30 | 
O=C(C1=C(O)C(=O)N(c2ccc(O)c(C(=O)O)c2)C1c1ccc([N+](=O)[O-])cc1)c1ccc(Cl)cc1 (racemic) |  |  |  |  | 42 | Activity [6]: inactive
O=C(C1=C(O)C(=O)N(c2ccc(O)c(C(=O)O)c2)[C@@H]1c1ccc([N+](=O)[O-])cc1)c1ccccc1 |  | 15 | 1.6 | 2.3 | 32 | 
O=C(C1=C(O)C(=O)N(c2ccc(O)c(C(=O)O)c2)C1c1ccccc1)c1ccccc1 (stereo not drawn) | inactive |  |  |  |  | Activity (Homo sapiens [7]): inactive
O=C(C1=C(O)C(=O)N(c2ccccc2O)C1c1ccc([N+](=O)[O-])cc1)c1ccccc1 (stereo not drawn) |  | 75 |  | 1.4 |  | Papp [8]: 0.25 10^-6 cm/s; Activity (Homo sapiens [7]): inactive
O=C(C1=C(O)C(=O)N(c2ccc(O)c(C(=O)O)c2)[C@H]1c1ccc([N+](=O)[O-])cc1)c1ccccc1 | inactive |  | 1.2 |  | 162 | 
C=CC(C)(C)OC[C@H]1O[C@H](O[C@@H]2C3=C([C@H](C)COC(C)=O)C[C@H](O)[C@]3(C)/C=C3/[C@@H](COC)CC[C@H]3[C@@H](C)[C@H]2O)[C@H](O)[C@@H](O)[C@@H]1O |  |  |  |  |  | Activity (Homo sapiens [9]): inactive; Activity (Homo sapiens [5]): inactive
O=C(C1=C(O)C(=O)N(c2ccc(O)cc2)C1c1ccc([N+](=O)[O-])cc1)c1ccccc1 (stereo not drawn) |  | 87 |  | 1.6 |  | Papp [8]: 0.13 10^-6 cm/s; Activity (Homo sapiens [7]): inactive
O=C(O)c1cc(N2C(=O)C(O)=C(c3ccccc3)C2c2ccc([N+](=O)[O-])cc2)ccc1O (single isomer, unassigned; (-)) | inactive |  | 1.5 |  | 40 | 
O=C(C1=C(O)C(=O)N(c2ccc(O)c(C(=O)O)c2)[C@H]1c1ccc([N+](=O)[O-])cc1)c1ccc(Cl)cc1 | inactive |  |  |  | 126 | 
Nc1ccc(C2C(C(=O)c3ccccc3)=C(O)C(=O)N2c2ccc(O)c(C(=O)O)c2)cc1 (stereo not drawn) | inactive |  |  |  |  | Activity (Homo sapiens [7]): inactive
O=C(O)c1cc(N2C(=O)C(O)=C(C(=O)c3ccccc3Cl)C2c2ccc([N+](=O)[O-])cc2)ccc1O (stereo not drawn) |  | 73 | 1.2 | 1.4 | 96 | 
O=C(C1=C(O)C(=O)N(c2ccc(O)c(C(=O)O)c2)C1c1ccc2c(c1)COC2=O)c1ccccc1 (stereo not drawn) |  | 63 | 1.2 | 1.6 | 150 | 
O=C(O)c1cc(N2C(=O)C(O)=C(c3ccccc3)C2c2ccc([N+](=O)[O-])cc2)ccc1O (racemic) | inactive |  | 1.4 |  | 45 | 
O=C(C1=C(O)C(=O)N(c2ccc(O)c(C(=O)O)c2)C1c1ccc([N+](=O)[O-])cc1)c1cccc(OC(F)F)c1 (stereo not drawn) | inactive |  |  |  |  | Activity (Homo sapiens [7]): inactive
O=C(C1=C(O)C(=O)N(c2ccc(O)c(C(=O)O)c2)C1c1ccc([N+](=O)[O-])cc1)c1ccccc1 (stereo not drawn) |  | 28 | 1.4 | 1.9 | 63 | Ratio (Homo sapiens [10]): 2; Papp [8]: 0.047 10^-6 cm/s

— ChEMBL document CHEMBL5236623, “Designing Selective Drug-like Molecular Glues for the Glucocorticoid Receptor/14-3-3 Protein-Protein Interaction” (J Med Chem, 2022)
